According to ChEMBL document CHEMBL1142319, “New antitumor imidazo[2,1-b]thiazole guanylhydrazones and analogues” (2008):

How the values were obtained:
Type in all cases: functional
Conditions in all cases: for TGI: read-out: pTGI (converted)
[1] = test system: Cancer cell lines; experiment: Inhibition of human colon cancer cells
How it was run: (§1)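 NCI 60-cell-line panel, with results grouped by tissue subpanel. Compounds dissolved in DMSO and tested at five 10-fold dilutions, top concentration 10^-4 M. Values given as -log molar concentration for 50% growth inhibition (pGI50), total growth inhibition (pTGI) and 50% cell kill (pLC50), with subpanel means calculated.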

[2] = test system: Leukemia cell; experiment: Inhibition of human leukemia cells; how it was run: as §1
[3] = test system: Cancer cell lines; experiment: Inhibition of human non-small cell lung cancer cells; how it was run: as §1
[4] = test system: Cancer cell lines; experiment: Inhibition of human CNS cancer cells; how it was run: as §1
[5] = test system: Melanoma cell; experiment: Inhibition of human melanoma cells; how it was run: as §1
[6] = test system: Cancer cell lines; experiment: Inhibition of human ovarian cancer cells; how it was run: as §1
[7] = test system: Cancer cell lines; experiment: Inhibition of human renal cancer cells; how it was run: as §1
[8] = test system: Cancer cell lines; experiment: Inhibition of human prostate cancer cells; how it was run: as §1
[9] = test system: Cancer cell lines; experiment: Inhibition of human breast cancer cells; how it was run: as §1

GI50 [1] | GI50 [2] | GI50 [3] | GI50 [4] | GI50 [5] | GI50 [6] | GI50 [7] | GI50 [8] | GI50 [9] | Structure (SMILES) | TGI [1] | TGI [2] | TGI [3] | TGI [4] | TGI [5] | TGI [6] | TGI [7] | TGI [8] | TGI [9]
9.77 µM | 6.76 µM | 12.9 µM | 12 µM | 15.1 µM | 10.2 µM | 8.32 µM | 12.3 µM | 14.8 µM | N=C(N)N/N=C/c1c(-c2cccs2)nc2sccn12 | 24 µM | 38 µM | 29.5 µM | 25.7 µM | 28.8 µM | 26.9 µM | 21.9 µM | 24.5 µM | 28.2 µM
20.9 µM | 14.1 µM | 18.2 µM | 19.5 µM | 19.5 µM | 20.9 µM | 21.4 µM | 17 µM | 22.9 µM | CCOC(=O)c1nc2sc(Cl)cn2c1/C=N\NC(=N)N | 47.9 µM | 38.9 µM | 41.7 µM |  | 45.7 µM |  |  | 38.9 µM | 
22.9 µM | 19.1 µM | 28.8 µM | 25.1 µM | 21.9 µM | 14.5 µM | 28.2 µM | 17.4 µM | 32.4 µM | N=C(N)N/N=C/c1c(-c2ccsc2)nc2n1CCS2 |  |  |  |  |  |  |  |  | 
6.03 µM | 10.2 µM | 9.33 µM | 8.13 µM | 8.51 µM | 7.94 µM | 8.51 µM | 9.33 µM | 10 µM | COc1cc(OC)cc(-c2nc3sccn3c2/C=N/NC(=N)N)c1 | 14.8 µM | 19.1 µM | 20.4 µM | 17.4 µM | 17.8 µM | 17 µM | 17.8 µM | 16.2 µM | 20.4 µM
17.4 µM | 18.6 µM | 28.8 µM | 19.1 µM | 21.4 µM | 39.8 µM | 22.9 µM | 19.5 µM | 17.4 µM | N=C(N)N/N=C/c1c(-c2cccs2)nc2n1CCS2 | 38.9 µM | 38.9 µM |  | 39.8 µM | 38 µM |  |  | 36.3 µM | 40.7 µM
3.72 µM | 47.9 µM | 9.77 µM | 8.32 µM | 7.41 µM | 12 µM | 14.1 µM | 4.79 µM | 4.47 µM | Cc1cc(-c2nc3sc(C)cn3c2/C=N/NC(=N)N)c(C)s1 | 11.7 µM |  | 25.1 µM | 18.2 µM | 15.1 µM | 33.1 µM | 32.4 µM | 19.1 µM | 13.5 µM
0.977 µM | 1 µM | 2.69 µM | 1.12 µM | 2.82 µM | 1.1 µM | 1.62 µM | 1.55 µM | 1.66 µM | N=C(N)N/N=C/c1c(-c2cc(Cl)sc2Cl)nc2sccn12 | 2.34 µM | 2.14 µM | 10.7 µM | 2.82 µM | 7.24 µM | 3.55 µM | 5.75 µM | 6.17 µM | 4.27 µM
5.37 µM | 7.76 µM | 13.8 µM | 6.92 µM | 8.13 µM | 11 µM | 10.2 µM | 7.59 µM | 7.76 µM | Cc1cn2c(/C=N/NC(=N)N)c(-c3ccsc3)nc2s1 | 20.4 µM | 46.8 µM | 41.7 µM | 19.5 µM | 19.5 µM | 27.5 µM | 28.2 µM | 20 µM | 22.4 µM
